Experimental data gathered from unrelated publications.
Target: Mitogen-activated protein kinase 9 (MAPK9, Homo sapiens, UniProt P45984)

| SMILES | effect on | action | method | tested at | endpoint | result |
| --- | --- | --- | --- | --- | --- | --- |
| C1=C/COCc2cc(ccc2OCCN2CCCC2)Nc2nccc(n2)-c2cccc(c2)COC/1 | cell-free assay | – | – | 0.1 µM | remaining signal | 47% |
| CCCCC(=O)Nc1ccc(-c2ccc3ncn(CCC)c(=O)c3c2)cn1 | binding | – | competition with immobilised ligand | 0.5 µM | remaining binding | 68% |
| C[C@H]1CC[C@H](n2c3cnccc3c3cnc(Nc4ccc5c(n4)CCN(C(=O)CO)C5)nc32)CC1 | binding | – | competition with immobilised ligand | 1 µM | remaining binding | 2.6% |
| C=CC(=O)N1CCC[C@@H](n2nc(-c3ccc(Oc4ccccc4)cc3)c3c(N)ncnc32)C1 | enzyme activity | inhibitor | – | 1 µM | inhibition | 21% |
| C#Cc1cnc(Nc2ccnc(CO)c2)nc1Nc1ccccc1S(C)(=O)=NC#N (stereo not drawn) | cell-free assay | – | – | 1 µM | remaining signal | 58% |
| C=CC(=O)N1CCC([C@@H]2CCNc3c(C(N)=O)c(-c4ccc(Oc5ccccc5)cc4)nn32)CC1 | enzyme activity | inhibitor | – | 1 µM | inhibition | 0% |
| N#Cc1ccc(NC(=O)Nc2ccccc2)cc1 | cell-free assay | – | competition with immobilised ligand | 25 µM | remaining binding | 100% |
| Cc1ccc(NC(=O)c2ccnc(C(F)(F)F)c2)cc1-c1cc(OCCO)nc(N2CCOCC2)c1 | binding | – | competition with immobilised ligand | 1 µM | remaining binding | 83% |
| COc1ccc2oc(-c3ccc4nc(N)oc4c3)c/c(=N\c3ccccc3NC(=O)CCN)c2c1 | binding | – | – | 1 µM | remaining binding | 98% |
